Laboratory results published in ChEMBL document CHEMBL1153540, “Structure-based optimization of arylamides as inhibitors of soluble epoxide hydrolase” (J Med Chem, 2009).

Assays:
[1] = Plasma concentration in Sprague-Dawley rat at 5 mg/kg, po after 4 hrs by LC-MS/MS analysis; assay type: ADME, organism-based; design: dose 5 mg/kg, route oral
Procedure, shortened: (§1)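 Male Sprague-Dawley rats fitted with jugular catheters, fed, three per compound, dosed orally at 5 mg/kg. Vehicle was 1% CMC/0.2% Tween80 in water, or 80% PEG 400/20% pH 2 30 mM citric acid, depending on compound. Serial heparinized blood taken at 1, 2, 4 and 6 h. Plasma proteins precipitated with acetonitrile; compound quantified by LC/MS/MS in MRM mode.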

[2] = Plasma concentration in Sprague-Dawley rat at 5 mg/kg, po after 1 hr by LC-MS/MS analysis; assay type: ADME, organism-based; design: dose 5 mg/kg, route oral; procedure, shortened: as §1
[3] = Plasma concentration in Sprague-Dawley rat at 5 mg/kg, po after 2 hrs by LC-MS/MS analysis; assay type: ADME, organism-based; design: dose 5 mg/kg, route oral; procedure, shortened: as §1
[4] = Aqueous solubility at pH 7.4; assay type: physicochemical

| concentration at 4 h [1] [nM] | concentration at 1 h [2] [nM] | concentration at 2 h [3] [nM] | solubility [4] [µg/mL] | SMILES |
| --- | --- | --- | --- | --- |
| 3600 |  |  |  | CS(=O)(=O)c1ccc(C(CCNC(=O)c2ccc(C#N)cc2)c2ccc(F)cc2)cc1 (stereo not given) |
| 100 | 300 | 200 | < 0.1 | O=C(NCCC(c1ccc(F)cc1)c1ccc(F)cc1)c1ccc(OCC(F)(F)F)nc1 |
